Measurements: ChEMBL document CHEMBL1909594, “Synthesis of polyfunctionalized piperidone oxime ethers and their cytotoxicity on HeLa cells” (Bioorg Med Chem Lett, 2011)
Calls of active or inactive are those of the source. The rule behind the calls is not given here.

Columns and labels:
HeLa [1] = experiment: cells; type: functional, cell-based; conditions: Homo sapiens, 24 h
HeLa [2] = experiment: Induction of apoptosis in human HeLa cells assessed as blebbing of cellular membrane at 25 uM after 24 hrs using Hoechst staining method; type: functional, cell-based; conditions: in the assay text read “by phase contrast microscopy” for “using Hoechst staining method”
Outline: (§1)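 HeLa cells (ATCC) were grown in DMEM with 10% heat-inactivated FBS plus penicillin/streptomycin at 37 °C under 5% CO₂. Cells at 1 × 10⁵/well were exposed to compound for 24 h. Morphology changes were then examined by phase-contrast light microscopy against untreated cells.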

HeLa [3] = experiment: Induction of apoptosis in human HeLa cells assessed as chromosomal condensation at 25 uM after 24 hrs using Hoechst staining method; type: functional, cell-based
Outline: (§2)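 HeLa cells at 1 × 10⁴ cells/well in 96-well plates, in three replicates, were treated and incubated overnight at 37 °C. Cells were washed twice with PBS and fixed in 4% paraformaldehyde in PBS for one day. They were stained with 1 µg/mL Hoechst 33342 for 20 min at room temperature. Nuclei were imaged by fluorescence microscopy at 360/470 nm excitation/emission.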

HeLa [4] = experiment: Induction of apoptosis in human HeLa cells assessed as formation of apoptotic bodies at 25 uM after 24 hrs using Hoechst staining method; type: functional, cell-based
Outline: as §2

HeLa [5] = experiment: Induction of apoptosis in human HeLa cells assessed as margination of chromation into horseshoe shaped structure at 25 uM after 24 hrs using Hoechst staining method; type: functional, cell-based
Outline: as §2

HeLa [6] = experiment: Ratio of camptothecin IC50 to compound IC50 for human HeLa cells; type: functional
HeLa [7] = experiment: Induction of apoptosis in human HeLa cells assessed as cell membrane rupture at 25 uM after 24 hrs using Hoechst staining method; type: functional, cell-based; conditions: in the assay text read “by phase contrast microscopy” for “using Hoechst staining method”
Outline: as §1

HeLa [8] = experiment: Induction of apoptosis in human HeLa cells assessed as cytoplasm content release at 25 uM after 24 hrs using Hoechst staining method; type: functional, cell-based; conditions: in the assay text read “by phase contrast microscopy” for “using Hoechst staining method”
Outline: as §1

HeLa [9] = experiment: Induction of apoptosis in human HeLa cells assessed as fragmentation of nucleus at 25 uM after 24 hrs using Hoechst staining method; type: functional, cell-based
Outline: as §2

HeLa [10] = experiment: Induction of apoptosis in human HeLa cells assessed as deformed nucleus/cytoplasm consistency at 25 uM after 24 hrs using Hoechst staining method; type: functional, cell-based
Outline: as §2

HeLa [11] = experiment: Induction of apoptosis in human HeLa cells assessed as chromosomal fragmentation at 25 uM after 24 hrs using Hoechst staining method; type: functional, cell-based
Outline: as §2

CO/N=C1\C[C@@H](c2ccc(F)cc2)N[C@@H](c2ccc(F)cc2)[C@@H]1C showed an IC50 (HeLa [1]) of 49.2 µM.
CO/N=C1\C[C@@H](c2cccc(F)c2)N[C@@H](c2cccc(F)c2)[C@@H]1C was tested, and the IC50 (HeLa [1]) was 38.4 µM.
For CO/N=C1\C[C@@H](c2ccc(C)cc2)N[C@@H](c2ccc(C)cc2)[C@@H]1C, the IC50 (HeLa [1]) was 81.6 µM.
For CO/N=C1\C[C@@H](c2ccc(OC)cc2)N[C@@H](c2ccc(OC)cc2)[C@@H]1C, the IC50 (HeLa [1]) was 154 µM.
Compound CC[C@@H]1/C(=N/OC)C[C@@H](c2ccccc2)N[C@H]1c1ccccc1 has an IC50 (HeLa [1]) of 57.3 µM.
For CO/N=C1\C[C@@H](c2ccccc2)N[C@@H](c2ccccc2)[C@@H]1C(C)C, the IC50 (HeLa [1]) was 49.5 µM.
With CO/N=C1/[C@@H](C)[C@H](c2cccc(F)c2)N[C@H](c2cccc(F)c2)[C@H]1C the IC50 (HeLa [1]) was 37.9 µM.
CO/N=C1/[C@@H](C)[C@H](c2ccc(C)cc2)N[C@H](c2ccc(C)cc2)[C@H]1C showed an IC50 (HeLa [1]) of 54.9 µM.
Work on CO/N=C1/[C@@H](C)[C@H](c2ccc(C(C)C)cc2)N[C@H](c2ccc(C(C)C)cc2)[C@H]1C yielded an IC50 (HeLa [1]) of 51 µM.
Work on CO/N=C1/[C@@H](C)[C@H](c2ccc(OC)cc2)N[C@H](c2ccc(OC)cc2)[C@H]1C yielded an IC50 (HeLa [1]) of 93.9 µM.
For CCOc1ccc([C@H]2N[C@@H](c3ccc(OCC)cc3)[C@H](C)/C(=N/OC)[C@@H]2C)cc1, the IC50 (HeLa [1]) was 98 µM.
Compound CO/N=C1\C[C@@H](c2ccc(Cl)cc2)N(C)[C@@H](c2ccc(Cl)cc2)[C@@H]1C has an IC50 (HeLa [1]) of 36.3 µM.
For CO/N=C1\C[C@@H](c2ccc(F)cc2)N(C)[C@@H](c2ccc(F)cc2)[C@@H]1C, the IC50 (HeLa [1]) was 40.7 µM.
CO/N=C1\C[C@@H](c2ccc(C)cc2)N(C)[C@@H](c2ccc(C)cc2)[C@@H]1C was tested, and the IC50 (HeLa [1]) was 47.7 µM.
CO/N=C1\C[C@@H](c2ccc(OC)cc2)N(C)[C@@H](c2ccc(OC)cc2)[C@@H]1C gave an IC50 (HeLa [1]) of 80.6 µM.
In the case of CC[C@@H]1/C(=N/OC)C[C@@H](c2ccccc2)N(C)[C@H]1c1ccccc1, the IC50 (HeLa [1]) is reported as 41.7 µM.
CO/N=C1\C[C@@H](c2ccccc2)N[C@@H](c2ccccc2)C1 (relative stereo) showed an IC50 (HeLa [1]) of 121 µM.
Compound CO/N=C1\C[C@@H](c2ccccc2)N[C@@H](c2ccccc2)[C@@H]1C (relative stereo) has an IC50 (HeLa [1]) of 113 µM.
CO/N=C1\C[C@@H](c2ccc(Br)cc2)N[C@@H](c2ccc(Br)cc2)[C@@H]1C (relative stereo) was tested, and the Activity (HeLa [2]) was “Active”, the Activity (HeLa [3]) was “Active” and the Activity (HeLa [4]) was “Active”. The Activity (HeLa [5]) was “Active”, the IC50 (HeLa [1]) was 25 µM and the “Ratio IC50” value (HeLa [6]) was 3. The Activity (HeLa [7]) was “Active”, the Activity (HeLa [8]) was “Active” and the Activity (HeLa [9]) was “Active”. For the same compound, the Activity (HeLa [10]) was “Active” and the Activity (HeLa [11]) was “Active”.
Compound CO/N=C1\C[C@@H](c2ccc(Cl)cc2)N[C@@H](c2ccc(Cl)cc2)[C@@H]1C (relative stereo) has an IC50 (HeLa [1]) of 49 µM.
In the case of CC[C@@]1(O)C(=O)OCc2c1cc1n(c2=O)Cc2cc3ccccc3nc2-1 [CAMPTOTHECIN], the IC50 (HeLa [1]) is reported as 8.93 µM.
With COc1cc([C@@H]2c3cc4c(cc3[C@@H](O[C@@H]3O[C@@H]5CO[C@@H](C)O[C@H]5[C@H](O)[C@H]3O)[C@H]3COC(=O)[C@H]23)OCO4)cc(OC)c1O [ETOPOSIDE] the IC50 (HeLa [1]) was 23.3 µM.
